Shown are actives, neighbours in structure and some others; about 4.9% of the full set was active somewhere.
STAT3 inh = IL-6 driven STAT3 reporter inhibitors, primary screen, U3A cells, luciferase, luminescence, MLSCN library; 0.89% of 190,000 active; inhibition, % at 5.5 µM; IL-6 STAT3-luciferase reporter; host cell line lacks STAT1;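 active = inhibition above the mean inhibition across all screened compounds plus 3 SD, cut at about 44% in these data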;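 also: 0% = DMSO only wells and 100% = 100 µM nifuroxazide control wells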
STAT1 inh-1 = STAT1 signaling inhibitors, primary screen, cell-based, HTS, luciferase reporter; NIH 3T3 STAT1-luciferase reporter, IFN-gamma, luminescence; inhibition, % at 5.5 µM; 0.35% of 200,000 active; AID 920, 2007;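 active = inhibition above a set limit, the mean inhibition across all tested compounds plus 3 SD, cut at about 34% in these data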;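 also: 0% = IFN-gamma with DMSO and 100% = IFN-gamma with 300 µM nifuroxazide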
APP 5'UTR act = activators of APP 5'UTR luciferase reporter, primary screen, SH-SY5Y cells | activation, % at 2 µM | SH-SY5Y APP 5'UTR luciferase reporter, luminescence; zero percent = DMSO vehicle wells | AID 1276, 2008 | 1% of 190,000 active;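 active = activation above a set limit, based on mean plus 3 SD of controls, cut at about 140% in these data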
NF-kB neuron act = activators of NF-kB expression in neurons, primary screen, cell-based, HTS | human neuronal cells, NF-kB reporter expression; stronger effect = higher value | fold change at 12.5 µM | 1.6% of 190,000 active; in the data active = fold change above about 3.3
STAT1 act = STAT1 signaling activators, primary screen, cell-based, HTS, luciferase reporter; 2.6% of 200,000 active; NIH 3T3 STAT1-luciferase reporter, IFN-gamma, luminescence; 100% = IFN-gamma alone, no compound; activation (% of control), % at 5.5 µM;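 active = activation above the screen-wide mean activation plus 3 SD, cut at about 130% in these data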;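 also: raw ratio to IFN-gamma control signal so 100% means no change and 0% no light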
STAT3 act = IL-6 driven STAT3 reporter potentiators, primary screen, U3A cells, luciferase, luminescence, MLSCN library; IL-6 STAT3-luciferase reporter; 100% = signal with IL-6 EC80 alone; activation (% of control), % at 5.6 µM; 0.91% of 190,000 active; AID 871, 2007;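 active = activation above the screen-wide mean of compound activation plus 3 SD, cut at about 130% in these data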;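 also: 0% = background luminescence of wells with medium and substrate only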
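Material: human U3A cells carrying STAT3-luciferase construct. Measured by: reporter luminescence signal. Timing: compound 1 h, then IL-6 6 h at 37 °C.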
STAT1 inh-2 = STAT1 signaling inhibitors, confirmation, cell-based, HTS, luciferase reporter. inhibition, % at 5.5 µM. 55% of 200 active. NIH 3T3 STAT1-luciferase reporter, IFN-gamma, luminescence. shares compounds with STAT1 inh-1;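 active = triplicate mean inhibition exceeding the hit cutoff computed for the primary STAT1 screen, cut at about 35% in these data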;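 also: 0% = DMSO with IFN-gamma and 100% = 300 µM nifuroxazide with IFN-gamma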
NFkB inh STAT1ct = NF-kB reporter inhibitors, TNF-alpha stimulated, counter-screen for STAT1 inhibitor project, cell-based, HEK293T, luciferase luminescence; TNF-alpha induced; shares compounds with STAT1 inh-1; inhibition, % at 5.7 µM; 30% of 200 active;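 active = inhibition above the mean of solvent-only control wells plus 3 SD of those wells, cut at about 15% in these data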;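 also: 0% = DMSO with TNF-alpha and 100% = MG-132 control with TNF-alpha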
STAT3 inh STAT1c = STAT3 reporter inhibition by STAT1 hits, counter-screen for STAT1 inhibitor project, U3A cells, luciferase, luminescence, triplicate. 20% of 200 active. IL-6 STAT3 luciferase reporter; cells lacking STAT1. shares compounds with STAT1 inh-1. inhibition, % at 5.7 µM;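 active = inhibition above the mean of solvent-only control wells plus 3 SD, set per campaign, cut at about 25% in these data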;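 also: 0% = IL-6 plus DMSO and 100% = IL-6 plus nifuroxazide control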
Numbers without * were called inactive; . = no result shown.

SMILES | STAT3 inh | STAT1 inh-1 | APP 5'UTR act | NF-kB neuron act | STAT1 act | STAT3 act | STAT1 inh-2 | NFkB inh STAT1ct | STAT3 inh STAT1c
Cc1cccc(COCC(Cc2ccccc2)N2CCN(C(=O)c3cc(Cl)cc(Cl)c3)CCC2=O)c1 (centres undefined) | -0.9 | 11.9 | 9.5 | 0.82 | 89.2 | 98.4 | . | . | .
CCSc1nc(-c2ccc(OC)cc2)cc(-c2ccccc2)c1C#N | 13.0 | 10.0 | 6.6 | 1.04 | 90.8 | 93.7 | . | . | .
CCCCN1C(=O)C(O)=C(C(C)=O)C1c1ccccc1[N+](=O)[O-] (centres undefined) | 3.6 | 6.4 | 14.8 | 1.13 | 92.8 | 102.8 | . | . | .
CCOC(=O)/C(=C/C=C1\Sc2cc(C)c(C)cc2N1CC)C(C)=O | 21.8 | 40.2* | 26.3 | 0.57 | 61.6 | 84.7 | 39.9* | -0.9 | 26.9*
O=C1C=CC(=O)N1N(c1ccccc1)c1ccccc1 | 8.0 | 4.0 | 12.3 | 1.16 | 96.4 | 94.0 | . | . | .
CCSc1nc2ccccc2[nH]1 | -3.9 | 1.0 | 5.7 | 1.01 | 99.1 | 106.3 | . | . | .
Cc1cccc(N(C)c2cc(C)nc3nc(C)nn23)c1 | 3.7 | 0.4 | -19.6 | 1.1 | 100.5 | 97.2 | . | . | .
Nc1nc(SCC(=O)Nc2c(Br)cc([N+](=O)[O-])cc2Br)n[nH]1 | 6.4 | -8.3 | 2.5 | 1.1 | 107.3 | 98.4 | . | . | .
COc1ccc(CNc2ncnc3cc(Cl)ccc23)cc1OC | 3.9 | 40.6* | 6.9 | 0.72 | 62.3 | 107.2 | 34.8* | 11.9 | -15.7
CCCC(=O)Nc1cccc(-c2nc3ccccc3c(=O)o2)c1 | 24.6 | 37.4* | -1.6 | 3.86* | 64.2 | 82.3 | 15.9 | 4.6 | 6.8
O=C(Nc1ccccc1)c1ccc2snnc2c1 | 20.1 | -13.3 | -7.8 | 1.45 | 110.9 | 84.2 | . | . | .
CCc1nnc(NC(=O)CCC(=O)NC2CCCc3ccccc32)s1 (centres undefined) | 1.0 | -0.1 | 6.7 | 1.22 | 100.1 | 97.4 | . | . | .
COc1cccc(-c2nnc(SCC3CNC(=O)O3)n2-c2ccc(Cl)cc2)c1 (centres undefined) | -7.1 | 1.2 | -10.4 | 0.81 | 98.9 | 101.6 | . | . | .
CCn1c(O)c(/C=N/NC(=O)c2ccncc2)c(=O)n(CC)c1=S | 7.8 | 61.1* | 15.9 | 1.11 | 45.4 | 95.3 | 60.0* | 1.3 | -46.4
O=C(c1ccc(Cn2c(=S)[nH]c3ccccc3c2=O)cc1)N1CCN(c2ccccn2)CC1 | 30.8 | 44.3* | 12.1 | 0.75 | 59.3 | 79.4 | 35.3* | 14.4 | 27.2*
CCC(=O)NC(=S)Nc1ccc(NC(=S)NC(=O)c2ccccc2)cc1 | 15.8 | 83.2* | 0.4 | 0.93 | 21.9 | 91.1 | 52.6* | 38.5* | 11.3
Cc1nc2ncccn2c1-c1csc(Nc2ccc(O)cc2)n1 | 30.3 | 45.1* | -12.8 | 2.75 | 57.1 | 77.3 | 42.5* | 8.7 | 32.4*
COC(=O)C1=C(C)N(CCc2c[nH]c3ccccc23)C(=O)/C1=C\N(C)C | 12.8 | -3.0 | 15.2 | 0.63 | 101.1 | 97.6 | . | . | .
Cc1nn(C)c(C)c1Nc1ccc(N2C(=O)C3CC=CCC3C2=O)cc1[N+](=O)[O-] (centres undefined) | 19.5 | 24.6 | 15.3 | 1.17 | 76.8 | 92.0 | . | . | .
O=c1nc(NCc2ccccc2Cl)cn[nH]1 | 6.2 | 1.0 | 11.3 | 1.02 | 99.0 | 96.2 | . | . | .
CCOC(=O)c1[nH]c2ccccc2c1NC(=O)c1ccc(S(=O)(=O)N(C)C)cc1 | -14.6 | 1.4 | 0.1 | 1.4 | 98.7 | 112.4 | . | . | .
CCc1ccc(CNC(=O)Cn2nc(-c3ccccc3)ccc2=O)cc1 | -3.1 | -5.6 | -6.1 | 1.28 | 104.4 | 114.7 | . | . | .
CCN1CCN(CC(=O)Nc2cc(C)c(C)cc2[N+](=O)[O-])CC1 | -2.5 | -6.1 | 16.4 | 1.28 | 105.5 | 98.5 | . | . | .
CCOc1ccccc1C(=O)NC(C(=O)Nc1cccnc1)C(C)C (centres undefined) | -2.3 | -2.9 | -10.6 | 0.95 | 100.3 | 103.1 | . | . | .
CCS(=O)(=O)N1Cc2ccccc2CC1C(=O)Nc1nc2c(C)cccc2s1 (centres undefined) | -4.1 | -4.4 | 11.1 | 0.95 | 103.9 | 105.6 | . | . | .
SMILES | STAT3 inh | STAT1 inh-1 | APP 5'UTR act | NF-kB neuron act | STAT1 act | STAT3 act | STAT1 inh-2 | NFkB inh STAT1ct | STAT3 inh STAT1c
CCOC(=O)N1CCN(C(=O)c2ccc(Cn3c(=S)[nH]c4cc5c(cc4c3=O)OCO5)cc2)CC1 | 34.8 | 63.8* | 6.4 | 0.57 | 41.7 | 73.7 | 59.4* | 25.9* | 25.9*
CN(C)c1nc(N(C)C)n(Cc2c(Cl)cccc2Cl)n1 | 7.8 | -5.4 | 11.4 | 1.37 | 103.9 | 96.4 | . | . | .
CC(C)Cn1c(SCc2nc3ccccc3c(=O)[nH]2)nc2ccccc2c1=O | -4.0 | 6.2 | 9.4 | 0.97 | 94.4 | 112.3 | . | . | .
CC(C)(C)C(=O)Nc1ccc(-c2nc3ccccc3c(=O)o2)cc1 | 25.7 | 41.3* | 12.4 | 0.27 | 60.6 | 81.3 | -12.6 | 10.9 | 1.6
COc1ccccc1CNc1ncnc2cc(Cl)ccc12 | -8.0 | 41.9* | -11.7 | 0.91 | 60.3 | 112.9 | 37.5* | 11.4 | -15.3
CCOC(=O)N1CCN(C(=O)c2ccc(Cn3c(=S)[nH]c4cc(OCC)c(OCC)cc4c3=O)cc2)CC1 | 22.3 | 45.3* | 4.1 | 0.55 | 58.0 | 89.2 | 61.0* | 29.5* | 18.6
CC(C)C(=O)Nc1ccc(-c2nc3ccccc3c(=O)o2)cc1 | 21.4 | 37.8* | 5.7 | 0.77 | 64.2 | 85.6 | 18.6 | 14.5 | 1.6
CCOC(=O)N1CCN(C(=O)c2ccc3c(=O)n(-c4cc(OC)ccc4OC)c(=S)[nH]c3c2)CC1 | 6.6 | 48.1* | -18.7 | 0.87 | 55.3 | 98.0 | 18.7 | -6.2 | -3.1
COC(=O)c1ccccc1NC(=O)C(C)Oc1ccccc1 (centres undefined) | 7.2 | 5.1 | -9.8 | 0.97 | 95.4 | 97.6 | . | . | .
O=C(/C=C/c1ccccc1F)c1cccc([N+](=O)[O-])c1 | -15.3 | -6.0 | 22.4 | 1.21 | 105.1 | 113.9 | . | . | .
C=CCOC(=O)C1=C[C@H](c2ccc(Br)cc2)[C@@H](CCCO)[C@H](OCC)O1 | . | 38.4* | -6.0 | 0.84 | 65.4 | . | 20.8 | -6.6 | 0.5
COc1ccc(CCNc2ncnc3cc(OC)c(OC)cc23)cc1OC | 22.4 | 35.4* | -2.6 | 0.49 | 66.0 | 82.4 | 35.9* | 7.5 | 25.1
CCOC(=O)C1CCN(C(=O)COC(=O)COc2ccc(Cl)cc2)CC1 | -10.2 | -5.4 | 17.6 | 1.04 | 103.6 | 115.0 | . | . | .
